# Compounds with a hit are over-represented: about 3.6% of the library has one in this group of screens.
# NS3 helicase inh = HCV NS3 helicase inhibition; NS3 helicase DNA unwinding, Cy5 molecular beacon fluorescence; inhibition, % at 10.9 µM; actives 0.56% (n = 290,000); AID 1800;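 active means inhibition above the mean of all tested compounds plus 3 SD, set per campaign, cut at about 35% in these data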;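 further: 0% = DMSO wells and 100% = thioflavine S control wells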
#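 Assay system – hepatitis C virus NS3 helicase domain fragment enzyme · Buffer or medium – MOPS pH 6.5, MgCl2, DTT, Tween20, BSA · Reagent – Cy5/quencher beacon DNA duplex and ATP to start · Compound – single 10.9 µM dose · Timing – 1 h at 25 °C · Technique – Cy5 beacon fluorescence read at start and 1 h · Measure – % inhibition of unwinding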
# FID counter = counter-screen for HCV NS3 helicase inhibitors: DNA intercalator displacement. inhibition, % at 7.9 µM. actives 0.17% (n = 290,000). DNA fluorescent intercalator displacement, fluorescence. AID 1845; in the data active means inhibition above about 37%;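 further: 0% = vehicle and 100% = reference compound; higher means more ethidium bromide displaced from hairpin DNA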
# NR3A LBD binder = modulates the human NR3A ligand-binding domain; actives 2.5% (n = 340,000); Tm shift relative to glycine control, % at 25 µM; NR3A LBD differential scanning fluorimetry, Tm shift; 0% = protein alone, 100% = glycine-bound protein;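 active means melting temperature shift of at least 10% of the positive control shift, at one fixed dose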
# ZTA counter = ZTA (EBV) inhibition in EBNA-1 counter-screen; ZTA-DNA binding, fluorescence polarization; inhibition, % at 11 µM; actives 0.15% (n = 320,000); AID 2234; in the data active means inhibition above about 33%
# Target sequence (P03206 whole entry, looked up): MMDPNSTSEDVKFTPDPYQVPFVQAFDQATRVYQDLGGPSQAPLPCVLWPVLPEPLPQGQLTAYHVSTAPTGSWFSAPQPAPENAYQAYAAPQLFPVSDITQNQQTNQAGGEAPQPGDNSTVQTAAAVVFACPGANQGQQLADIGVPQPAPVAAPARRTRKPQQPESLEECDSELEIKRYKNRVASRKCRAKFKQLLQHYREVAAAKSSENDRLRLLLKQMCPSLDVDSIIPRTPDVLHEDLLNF
# EBNA-1 inhibitor = blocks EBNA-1 binding to DNA; EBNA-1 DNA binding, fluorescence polarization; actives 0.34% (n = 300,000); inhibition, % at 14.8 µM; AID 1950; in the data active means inhibition above about 28%
# FGF22 binding = shifts melting point of recombinant human FGF22 | Q9HCT0 | recombinant FGF22 thermal shift, SYPRO orange fluorescence; percent of sucrose octasulfate shift, DMSO zero | activity (Tm shift, normalised), % at 9.99 µM | actives 1.5% (n = 340,000);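 active means mean Tm shift, scaled 0 neutral to 100 positive control, at about 1.3% or above, every replicate too, limit read from the data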
# Target sequence (Q9HCT0 whole entry, looked up): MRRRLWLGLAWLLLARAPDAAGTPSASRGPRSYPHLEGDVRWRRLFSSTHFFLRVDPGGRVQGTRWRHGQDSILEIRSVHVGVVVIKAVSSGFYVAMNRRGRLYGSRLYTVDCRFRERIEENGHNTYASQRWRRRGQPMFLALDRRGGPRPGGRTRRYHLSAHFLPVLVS
# * marks the source's active call; other numbers are inactive results; . = no result shown.
SMILES,NS3 helicase inh,FID counter,NR3A LBD binder,ZTA counter,EBNA-1 inhibitor,FGF22 binding
O=C(Cc1ccccc1)N1CC2(C1)[C@H](c1ccccc1)[C@@H](CO)N2Cc1cccc(Cl)c1,.,.,.,.,.,0
CN(C)C(=O)Oc1cccc(-c2cn3cc(Cl)ccc3n2)c1,-4,-24,-11,-1,-14,.
Cc1ccc(C(O)(C(=O)NNC(=O)CN2CCN(C)CC2)c2ccc(C)cc2)cc1,-7,5,-1,17,-2,44*
COc1c(C)cc(C(=O)C2CCCN(C3CCOCC3)C2)cc1C (centres undefined),-11,10,-2,7,-3,43*
N/C(=N\[N+](=O)[O-])N1CCN(C(=O)c2ccccc2)CC1,-10,-3,0,-18,0,0
C[C@]12CCC3C(CC[C@H]4[C@@H](O)[C@H](O)CC[C@]34C)C1CCC2=O (some centres undefined),.,.,0,.,.,46*
COc1ccc2c(c1O)[C@]13CCN(C)[C@H](C2)[C@@H]1CCC(=O)C3,9,1,-1,3,1,0
COC(=O)[C@H]1[C@H](CO)[C@H]2Cn3c(ccc(-c4ccncc4)c3=O)[C@@H]1N2S(=O)(=O)c1ccccc1F,.,.,.,.,.,0
O=C(N/N=C/c1c(O)n(CCc2ccccc2)c(=O)[nH]c1=O)c1ccncc1,13,-20,-4,10,-5,.
C[C@@H]1CN([C@@H](C)CO)C(=O)CCCn2cc(nn2)CO[C@@H]1CN(C)C(=O)Oc1ccc2ccccc2c1,.,.,.,.,.,0
Cc1cc(/C=C2\C(=O)NC(=O)N(Cc3ccccc3)C2=O)c(C)n1C1CC1,-1,-33,0,-11,13,0
CCOc1cc(/C=C2/C(=O)NC(=O)N(c3ccc(CC)cc3)C2=O)ccc1OC(=O)c1cccs1,8,-21,74*,2,9,.
CC=Cc1ccc2n(c1=O)C[C@H]1[C@H](CO)[C@@H](C(=O)OC)[C@@H]2N1CC1CC1 (mixture of isomers),.,.,.,.,.,0
CCCC#Cc1ccc([C@H]2[C@@H](CO)N3CCCCN(C(=O)Cc4ccccn4)C[C@@H]23)cc1,.,.,.,.,.,0
CC=Cc1ccc2n(c1=O)C[C@@H]1[C@@H](CO)[C@H](C(=O)N(C)C)N[C@H]21 (mixture of isomers),.,.,.,.,.,0
CCN1C(=O)/C(=C/c2ccc(N(CC)CC)cc2OC)C(=O)NC1=S,7,1,14*,0,1,.
CC=Cc1ccc2n(c1=O)C[C@H]1[C@H](CO)[C@@H](C(=O)OC)[C@@H]2N1C(=O)CC (mixture of isomers),.,.,.,.,.,0
COC(=O)[C@H]1[C@H](CO)[C@H]2Cn3c(ccc(C4=CCCC4)c3=O)[C@@H]1N2CC1CCCCC1,.,.,.,.,.,0
Fc1ccc(CCNCc2ccc(Br)cc2)cc1,-13,10,-2,3,-3,44*
S=C1NC2(CCCCC2)NC12CCCCC2,9,-3,16*,-6,-2,0
COc1nc2ccccc2c(=O)n1-c1ccc(C)cc1,10,-6,-10,2,0,.
O=C(Cc1cccnc1)N1CCCCN2[C@@H](CO)[C@H](c3ccc(C#CC4(O)CCCC4)cc3)[C@@H]2C1,.,.,.,.,.,0
N#Cc1c(N2CCNCC2)nc(-c2ccco2)c2c1CCCC2,-13,-1,-1,-18,-6,1.9*
O=C(Cc1ccccc1)N1CC2(C1)[C@@H](c1ccccc1)[C@@H](CO)N2Cc1cccc(F)c1,.,.,.,.,.,0
C=CCn1c(O)c(C(C)=Nc2ccc(N(C)C)cc2)c(=O)[nH]c1=O,25,-7,-1,150*,58*,.
SMILES,NS3 helicase inh,FID counter,NR3A LBD binder,ZTA counter,EBNA-1 inhibitor,FGF22 binding
O=C(Cc1ccccc1)N1CC2(C1)[C@H](c1ccccc1)[C@H](CO)N2Cc1cccc(Cl)c1,.,.,.,.,.,0
CCn1c(O)c(C=Nc2ccc(N3CCOCC3)c(Br)c2)c(=O)n(CC)c1=S,0,-2,4,-1,-10,.
COc1ccc(C(=O)C2CCCN(Cc3ccccn3)C2)c(OC)c1 (centres undefined),5,-1,3,7,2,43*
Cc1oc(-c2ccc(F)cc2F)nc1CN1C[C@@H]2C[C@@H](C1)c1cccc(=O)n1C2,12,-26,0,-8,-7,44*
O=C1NC(=S)NC(=O)C1Cc1ccccc1,.,.,13*,.,.,0
O=C1NC(=O)N(c2ccc3c(c2)OCO3)C(=O)/C1=C\c1ccc(-c2ccccc2C(=O)O)o1,24,-21,3,1,-11,0
CCN(CC)S(=O)(=O)c1ccc(NN=C(C#N)C#N)cc1,6,-10,13*,-4,-3,1
Cc1ccsc1C(=O)C1CCCN(Cc2cnc(N3CCCC3)s2)C1 (centres undefined),-5,4,-1,3,-17,44*
Cn1cc(C(=O)NP(=O)(N2CCOCC2)N2CCOCC2)c2ccccc21,6,2,0,-5,8,44*
O=C1C2CCCN2C(c2cccc(Cl)c2)N1c1ccccn1 (centres undefined),12,38*,-2,10,3,.
CN1C(=O)C(=Cc2ccc(SC3CCCCC3)o2)C(=O)N(C)C1=O,18,-22,3,-4,-4,43*
Oc1c(Cl)c(Cl)c(Cl)c(Cl)c1Cl,.,.,19*,16,-8,0
CN1[C@@H]2Cn3c(cccc3=O)[C@H]1[C@@H](C(=O)NCC1CC1)[C@@H]2CO,.,.,.,.,.,0
C=CCn1c(O)c(/C(C)=N/N2CCCCCC2)c(=O)[nH]c1=O,-2,-17,14*,-12,-9,0
O=C(Cc1cc(=O)oc2cc(O)ccc12)NN=Cc1ccc(N(CCCl)CCCl)cc1,.,.,18*,.,.,0
OC(c1ccccc1)(c1ccccc1)C1CN2CCC1CC2 (centres undefined),-2,16,-3,-6,-1,44*
C[C@]12CC[C@H](O)CC1=CCC1C2CC[C@]2(C)C(=O)[C@H](Br)CC12 (some centres undefined),.,.,14*,.,.,0
Cn1c(O)c(/C=C2\C=c3ccccc3=NC2=O)c(=O)n(C)c1=O,6,-2,1,.,.,0
O=[N+]([O-])c1ccc2c(c1)Cc1cc(O)ccc1-2,.,.,14*,.,.,0
CC(=O)Nc1ccc(C(=O)OCC(=O)Nc2ccc(Cl)cc2C(=O)c2ccccc2)cc1,-4,-5,-2,4,-9,.
CN(C)[C@@H]1C(=O)C(C(N)=O)=C(O)[C@@]2(O)C(=O)C3=C(O)c4c(O)cccc4[C@@](C)(O)C3C[C@@H]12 (some centres undefined),.,.,-3,-3,4,0
CC(=O)C1C(N2CC2)CC2C3CC=C4CC(O)CCC4(C)C3CCC21C (centres undefined),.,.,-2,.,.,44*
CCC(=O)N1[C@@H]2Cn3c(ccc(-c4cccc(F)c4)c3=O)[C@H]1[C@@H](C(=O)OC)[C@@H]2CO,.,.,.,.,.,0
